The test concerns Spodoptera litura. In words: Antifeedant activity against Spodoptera litura F. by choice leaf disk assay. Type of test: functional. The method in brief:
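Antifeedant value calculated from the rate of leaf consumption. A straight line was fitted to the bioassay points to obtain the ED50.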
As for `O=c1cc(-c2ccccc2)oc2ccc(O)cc12` [6-HYDROXYFLAVONE], the ED50 is reported as >10 umol/cm2.
Next, `COc1ccc2c(=O)cc(C)oc2c1`: >10 umol/cm2.
The value for `COc1ccc2c(=O)ccoc2c1` [7-METHOXYCHROMONE] was 0.096 umol/cm2; that for `O=c1cc(-c2ccc(O)c(O)c2)oc2cc(O)cc(O)c12` [LUTEOLIN] was >10 umol/cm2; that for `COc1cc2oc(C)cc(=O)c2c(OC)c1OC` was 0.41 umol/cm2.
The value for `COc1cc(OC)c2c(=O)cc(C)oc2c1` was >10 umol/cm2; that for `COc1cc2oc(-c3ccccc3)cc(=O)c2c(O)c1OC` [MOSLOFLAVONE] was >10 umol/cm2; that for `O=c1cc(-c2ccccc2)oc2ccccc12` [FLAVONE] was 0.11 umol/cm2.
The compound `COc1ccc(-c2cc(=O)c3c(OC)c(OC)c(OC)c(OC)c3o2)cc1` [TANGERETIN] had an ED50 of 0.28 umol/cm2.
Next, `O=c1cc(-c2ccccc2)oc2cc(O)c(O)c(O)c12` [BAICALEIN]: 0.96 umol/cm2.
The value for `O=c1cc(-c2ccccc2)oc2cc(O)cc(O)c12` [CHRYSIN] was 2.5 umol/cm2; that for `Cc1ccc2oc(-c3ccccc3)cc(=O)c2c1` [6-METHYLFLAVONE] was 0.035 umol/cm2; that for `O=c1cc(-c2ccc(O)cc2)oc2cc(O)cc(O)c12` [APIGENIN] was >10 umol/cm2.
The value for `COc1c(O)cc2oc(-c3ccccc3)cc(=O)c2c1O` [OROXYLIN A] was >10 umol/cm2.
On to `COc1c(O)cc(O)c2c(=O)cc(-c3ccccc3)oc12` [WOGONIN], for which the ED50 was determined as 2 umol/cm2.
Next, `Cc1ccc2c(=O)cc(C)oc2c1` [2,7-DIMETHYLCHROMONE]: 0.102 umol/cm2; `COc1ccc2oc(-c3ccccc3)cc(=O)c2c1` [6-METHOXYFLAVONE]: 0.15 umol/cm2; `O=c1cc(-c2ccccc2)oc2cc(O)ccc12` [7-HYDROXYFLAVONE]: >10 umol/cm2.
The value for `COc1cc(O)c2c(=O)cc(-c3ccccc3)oc2c1O` [ISOWOGONIN] was >10 umol/cm2; that for `O=c1ccoc2ccccc12` [CHROMONE] was 0.168 umol/cm2; that for `COc1ccc(-c2cc(=O)c3c(OC)c(OC)c(OC)c(OC)c3o2)cc1OC` [NOBILETIN] was 5.6 umol/cm2.
Next, `COc1ccc(-c2oc3c(OC)c(OC)c(OC)c(O)c3c(=O)c2OC)cc1` [5-HYDROXYAURANETIN]: 0.11 umol/cm2; `COc1ccc2c(=O)cc(-c3ccccc3)oc2c1` [7-METHOXYFLAVONE]: 0.059 umol/cm2.
In turn, `O=c1cc(-c2ccccc2)oc2c(O)c(O)cc(O)c12` [NORWOGONIN] displayed an ED50 of 1.52 umol/cm2.
